Values joined by “and” are separate entries in the source; they are usually repeats but may differ in a detail not shown here. Equal entries are not always repeated.
Legend:
hCCR2 [1] = molecular target: T1, hCCR2 (Homo sapiens, UniProt P41597); assay: [3H]-CCR2-RA-[R] displacement binding assay on U2OS-CCR2b membranes; conditions: displacement of ∼6 nM [3H]-CCR2-RA-[R] from U2OS cells stably expressing CCR2, 25 °C
T1 sequence (P41597 1-360 isoform P41597-2): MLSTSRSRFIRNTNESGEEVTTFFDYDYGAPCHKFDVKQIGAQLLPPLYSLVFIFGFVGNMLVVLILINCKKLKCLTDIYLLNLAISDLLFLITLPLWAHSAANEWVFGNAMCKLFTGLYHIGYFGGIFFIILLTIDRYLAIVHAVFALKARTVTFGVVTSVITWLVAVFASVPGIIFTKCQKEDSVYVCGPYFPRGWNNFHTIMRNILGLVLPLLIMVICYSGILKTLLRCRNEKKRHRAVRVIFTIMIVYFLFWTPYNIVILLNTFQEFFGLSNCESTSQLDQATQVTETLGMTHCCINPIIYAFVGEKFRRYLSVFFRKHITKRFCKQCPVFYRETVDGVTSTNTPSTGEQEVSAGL
Outline: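 U2OS-CCR2b membranes (15–20 μg protein) were incubated with ~6 nM [3H]-CCR2-RA-[R] and at least 6 competitor concentrations. Buffer: 50 mM Tris-HCl, 5 mM MgCl2, 0.1% CHAPS, pH 7.4. Incubation 2 h at 25 °C. Rapid GF/B filtration, ten washes with ice-cold buffer (0.05% CHAPS), scintillation counting. Mean ± SEM of ≥3 experiments in duplicate.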

hCCR5 = hCCR5 (Homo sapiens, UniProt P51681); assay: Tango β-arrestin recruitment assay in U2OS-CCR5 cells; assay type: cell-based; conditions: inhibition of CCL3-induced β-arrestin recruitment in U2OS-CCR5
Outline: (§1)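 Tango bla U2OS cells (human CCR2b or CCR5) were trypsinized and seeded at 10 000 cells/well in FreeStyle medium. Agonist mode: CCL2 or CCL3 for 16 h, 37 °C, 5% CO2. Antagonist mode: 30 min room-temperature preincubation with increasing compound (≤0.5% DMSO final), then 16 h with EC80 CCL2 (5 nM, CCR2) or CCL3 (14 nM, CCR5). LiveBLAzer-FRET B/G substrate 2 h; excitation 400 nm, 460/535 nm emission ratio.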

hCCR2 [2] = molecular target: T1, hCCR2; assay: Tango β-arrestin recruitment assay in U2OS-CCR2 cells; assay type: cell-based; conditions: inhibition of CCL2-induced β-arrestin recruitment in U2OS-CCR2
Outline: as §1

CCR2 = conditions: read-out: IC50 in CCR2 calcium flux assay; previously reported activity; cited from earlier work

Chain of hCCR5 (P51681 whole entry): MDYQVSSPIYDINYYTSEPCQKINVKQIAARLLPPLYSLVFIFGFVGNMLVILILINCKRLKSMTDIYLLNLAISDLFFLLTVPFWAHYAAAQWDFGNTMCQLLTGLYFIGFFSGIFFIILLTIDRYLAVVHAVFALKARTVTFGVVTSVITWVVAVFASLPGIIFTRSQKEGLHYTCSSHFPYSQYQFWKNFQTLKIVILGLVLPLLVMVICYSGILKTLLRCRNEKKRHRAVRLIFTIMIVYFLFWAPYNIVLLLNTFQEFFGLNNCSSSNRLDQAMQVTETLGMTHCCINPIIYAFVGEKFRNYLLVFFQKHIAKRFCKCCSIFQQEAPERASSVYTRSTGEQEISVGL

pKi ± SEM (hCCR2 [1]): 8.90 ± 0.04 | Hill slope (nH) (hCCR5): −2.2 ± 0.3 | Hill slope (nH) (hCCR2 [2]): −2.7
SMILES: Nc1nc2[nH]c(C3CC3)c(Cc3cccc(Cl)c3)c(=O)n2n1 [Compound 8, 2-Amino-6-(3-chlorobenzyl)-5-cyclopropyl[1,2,4]triazolo[1,5-a]pyrimidin-7(4H)-one]
IC50 (CCR2): 16 nM and ~20 nM
